{"source": "ChEMBL document CHEMBL4513216", "about": "“Probing the Open Global Health Chemical Diversity Library for Multistage-Active Starting Points for Next-Generation Antimalarials” (ACS Infect Dis, 2020)"}
{"experiment": "Toxicity liver stage against HepG2, at 10uM", "assay_type": "cell-based", "parameters": "test concentration 10 uM, cell line HepG2-A16-CD81EGFP", "conditions": "human, HepG2-A16-CD81EGFP cells; read-out: INHIBITION", "in_short": "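Uninfected HepG2-A16-CD81EGFP cells, 3 × 10^3 per well, 1536-well, plated on prespotted compound at 10 μM final, parasite-free screening media added to match infected plates; puromycin 10 μM positive, DMSO 0.5% negative; run in parallel with 48 h PbLuc assay at 37 °C, 5% CO2; viability by CellTiter-Glo luminescence, normalized to controls.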", "units": {"cytotoxicity at 10 µM": "%"}}
{"molecule": "Nc1cc(C(=O)NCC2CCN(Cc3ccncc3F)C2)ccn1", "note": "(stereo not given)", "cytotoxicity at 10 µM": -24.2}
{"molecule": "Cc1ncsc1CCN(C)Cc1cc2n(n1)CCN(Cc1ccco1)C2", "cytotoxicity at 10 µM": -4.93}
{"molecule": "Cc1cccc(-n2nc(CC(C)C)nc2CS(C)(=O)=O)c1", "cytotoxicity at 10 µM": 1.81}
{"molecule": "COc1ccc(CNC(=O)N2CCN(C)[C@@H]3CS(=O)(=O)C[C@@H]32)cc1", "cytotoxicity at 10 µM": 8.64}
{"molecule": "CN(Cc1noc2c1CCCC2)C(=O)CN1C(=O)CSc2ccccc21", "cytotoxicity at 10 µM": -40.5}
{"molecule": "CN(CCN1CCCCCC1)Cc1cnc(N)nc1", "cytotoxicity at 10 µM": 0.993}
{"molecule": "Cc1cc(N2CCC(C(=O)O)(n3ccc(C(C)(C)C)n3)CC2)nc(N)n1", "cytotoxicity at 10 µM": -5.6}
{"molecule": "Cc1csc(CN(C)c2cc(C)nc3c(C)c(C)nn23)n1", "cytotoxicity at 10 µM": -2.96}
{"molecule": "CCC(C)N(Cc1cccnc1)C(=O)c1ccc(F)c(O)c1", "note": "(stereo not given)", "cytotoxicity at 10 µM": 1.87}
{"molecule": "CCn1c(C2CCCN(Cc3cccc4cnccc34)C2)nn(C)c1=O", "note": "(stereo not given)", "cytotoxicity at 10 µM": -6.29}
{"molecule": "COc1ccc(Cl)cc1C(=O)N1C[C@@H](NC(=O)N(C)C)[C@H](C(C)C)C1", "cytotoxicity at 10 µM": -1.41}
{"molecule": "Cc1nnc(CCNC(=O)c2coc(CN3CCOCC3)c2)s1", "cytotoxicity at 10 µM": -9.21}
{"molecule": "CCCc1nnc(N2CCN(c3ccccc3OCC)CC2)o1", "cytotoxicity at 10 µM": 3.88}
{"molecule": "CCc1cc(N2CCSCC2)n2nc(C)c(C)c2n1", "cytotoxicity at 10 µM": -0.854}
{"molecule": "O=C(Cc1cccc(Cl)c1)N[C@@H]1CCNC[C@H]1O", "cytotoxicity at 10 µM": 2.28}
{"molecule": "COCCNC(=O)CN1CCN(c2nc(C)cs2)CC1", "cytotoxicity at 10 µM": -13.2}
{"molecule": "CC(NC(=O)NCCCN1CCCC1)c1nncn1C", "note": "(stereo not given)", "cytotoxicity at 10 µM": -0.373}
{"molecule": "COc1cc(CNCC(O)c2ccc(F)cc2F)cc2c1OCO2", "note": "(stereo not given)", "cytotoxicity at 10 µM": -1.37}
{"molecule": "CCS(=O)(=O)c1ccccc1N1CCC(NC2CCCC2)CC1", "cytotoxicity at 10 µM": -2.63}
{"molecule": "Cc1ccc(NC(=O)C2CSCN2C(=O)c2cccnc2)c(C)c1", "note": "(stereo not given)", "cytotoxicity at 10 µM": -1.9}
{"molecule": "O=C1C(NCc2nnc3n2CCCC3)CCN1c1ccccc1Cl", "note": "(stereo not given)", "cytotoxicity at 10 µM": -7.42}
{"molecule": "CCc1nc(CNCCn2cc(C)cn2)no1", "cytotoxicity at 10 µM": -4.32}
{"molecule": "Cn1cc(C2CCCN2C(=O)CCCOc2ccccc2F)cn1", "note": "(stereo not given)", "cytotoxicity at 10 µM": 0.2}
{"molecule": "Cc1noc(CCCC(=O)N2CCCC2c2ccsc2)n1", "note": "(stereo not given)", "cytotoxicity at 10 µM": -3.02}
{"molecule": "CS(=O)(=O)NCCN1CCCC1c1noc(C2CC2)n1", "note": "(stereo not given)", "cytotoxicity at 10 µM": -23.7}
{"molecule": "Cc1n[nH]c(C2CN(Cc3nnc(C4CCC4)o3)CCO2)n1", "note": "(stereo not given)", "cytotoxicity at 10 µM": -3.72}
{"molecule": "c1ccc(-c2nnc(CN3CCOC(Cn4cccn4)C3)o2)cc1", "note": "(stereo not given)", "cytotoxicity at 10 µM": -2.48}
{"molecule": "Cc1n[nH]c(C2CN(C(=O)c3cc4c(s3)CCC4)CCO2)n1", "note": "(stereo not given)", "cytotoxicity at 10 µM": -5.65}
{"molecule": "Cc1nc(C(=O)N2CCCC2c2noc(C)n2)c[nH]1", "note": "(stereo not given)", "cytotoxicity at 10 µM": -4.95}
{"molecule": "CC(C)c1ccc(S(=O)(=O)N2CSCC2C(=O)NCC(F)(F)F)cc1", "note": "(stereo not given)", "cytotoxicity at 10 µM": -13.3}
{"molecule": "Fc1ccc(OCCNCCn2cccn2)cc1", "cytotoxicity at 10 µM": -4.17}
{"molecule": "CC(C)c1nc(C2CCCN2C(=O)c2ccc(N(C)C)nn2)no1", "note": "(stereo not given)", "cytotoxicity at 10 µM": -8.11}
{"molecule": "O=C(c1ccc(O)cc1)N1CCN(C(=O)c2ccc3c(c2)COC3)CC1", "cytotoxicity at 10 µM": -9.75}
{"molecule": "COc1cccc(OCC(=O)NS(=O)(=O)c2ccc(C)s2)c1", "cytotoxicity at 10 µM": -5.87}
{"molecule": "COC(=O)N1CCCC(C(=O)NCc2cc3cccc(OC)c3o2)C1", "note": "(stereo not given)", "cytotoxicity at 10 µM": -7.72}
{"molecule": "COc1ccc2cc(C(=O)N3CCCCC3Cn3cccn3)[nH]c2c1", "note": "(stereo not given)", "cytotoxicity at 10 µM": -9.32}
{"molecule": "CCn1cc(NC(=O)C2CCN(Cc3noc(C(C)C)n3)CC2)cn1", "cytotoxicity at 10 µM": 0.89}
{"molecule": "COc1ccnc(N2CCN(C(=O)NCc3ccc(C)s3)CC2)n1", "cytotoxicity at 10 µM": -2.45}
{"molecule": "COCCOc1ccc(NC(=O)N2CCCC2c2cc(C)no2)cn1", "note": "(stereo not given)", "cytotoxicity at 10 µM": 5.32}
{"molecule": "CNC(=O)[C@@H](c1ccccc1F)N1CCC[C@H]1C(=O)NC1CC1", "cytotoxicity at 10 µM": -5.84}
{"molecule": "Cn1cc(CN2CCC(F)(F)C3(CCN(c4ccccn4)C3)C2)cn1", "note": "(stereo not given)", "cytotoxicity at 10 µM": -0.434}
{"molecule": "CN(C)CCOCc1nnc2n1CCN(Cc1ccoc1)CC2", "cytotoxicity at 10 µM": -10.7}
{"molecule": "CCS(=O)(=O)N1CCC2(CC1)CC(Oc1ccccn1)CO2", "note": "(stereo not given)", "cytotoxicity at 10 µM": -1.58}
{"molecule": "O=C(CC1CC1)N1CCN(Cc2cccnc2)c2ncccc2C1", "cytotoxicity at 10 µM": 5.15}
{"molecule": "CC(C)N1CC[C@H]2[C@H](C[C@@H](Cn3cncn3)N2c2nccs2)C1", "cytotoxicity at 10 µM": 4.68}
{"molecule": "CC(=O)N1CC[C@H]2[C@H](C[C@@H](CN3CCCC3)N2c2nccs2)C1", "cytotoxicity at 10 µM": 1.84}
{"molecule": "CN1CCn2c(-c3cnn(C)c3)cnc2C12CCN(CC1CC1)CC2", "cytotoxicity at 10 µM": 7.55}
{"molecule": "O=C(Cc1ccccc1)N1C[C@@H]2OCCN(CC3CCCO3)[C@@H]2C1", "note": "(stereo not given in full)", "cytotoxicity at 10 µM": -3.09}
{"molecule": "O=S(=O)(C1CC1)N1C[C@H]2CCC[C@@]2(COc2ccccn2)C1", "cytotoxicity at 10 µM": -3.47}
{"molecule": "O=C(N1CCOCC1)[C@@]12CCO[C@@H]1CCN(C1CCCCC1)C2", "cytotoxicity at 10 µM": 2.14}
{"molecule": "c1cncc(C2COC3(CCN(Cc4cccs4)CC3)C2)c1", "note": "(stereo not given)", "cytotoxicity at 10 µM": -0.697}
{"molecule": "CCN1CCO[C@@H]2CN(C(=O)COC3CCCC3)C[C@@H]2C1", "cytotoxicity at 10 µM": 4.32}
{"molecule": "COC(=O)Cn1c(=O)[nH]c2cn(-c3ccc(Cl)cc3)c(=O)n21", "cytotoxicity at 10 µM": 23.7}
{"molecule": "O=C(Cc1cccnc1)N1C[C@@H]2CC[C@H]1CN(Cc1ccc(F)cc1)C2", "cytotoxicity at 10 µM": 4.54}
{"molecule": "CN(C)S(=O)(=O)N1C[C@H]2CC[C@@H](C1)N(Cc1ccc(F)c(F)c1)C2", "cytotoxicity at 10 µM": 1.05}
